# Assay results from different studies.
# Each line is one published result; the experiments were not run side by side.
# Target: Tyrosine-protein kinase BTK (BTK, Homo sapiens, UniProt Q06187)
Compound,test,conditions,endpoint,result
Cn1cncc1[C@@](O)(COc1ccc(C#N)cc1-c1ccc(OC(F)(F)F)cc1)c1ccc(C#N)cc1,"cell-free assay, competition with immobilised ligand",1 µM,remaining binding,82%
C#Cc1n[nH]c2c(-c3cn(C(C)c4ccccn4)c(=O)[nH]c3=O)cc(F)cc12 (centres unmarked),"enzyme activity, inhibitor",1 µM,inhibition,1.7%
Nc1ncc(-c2nc(N3CCOCC3)nc(N3CCOCC3)n2)c(C(F)F)n1,"binding, competition with immobilised ligand",10 µM,remaining binding,26%
O=c1[nH]c2ccccc2n1C1CCN(Cc2ccc(-c3[nH]c4cc5ncnc5cc4nc3-c3ccccc3)cc2)CC1,cell-free assay,0.5 µM,remaining signal,98.4%
COc1ncccc1-c1cnn2ccc(N3CCN(C(=O)OC(C)C)CC3)nc12,"binding, competition with immobilised ligand",1 µM,remaining binding,68%
CC(C)(C)c1cc(C=C(C#N)C#N)cc(Br)c1O,"enzyme activity, inhibitor",0.5 µM,remaining activity,101%
N#CC1(c2ccccn2)CCN(Cc2cc(C(=O)O)c(=O)n3ccccc23)CC1,"cell-free assay, competition with immobilised ligand",1 µM,remaining binding,100%
Cc1nn(C)cc1-c1nc2c(N3CCN(Cc4ccc(Cl)cc4)CC3)c(Cl)cnc2[nH]1,"binding, competition with immobilised ligand",1 µM,remaining binding,100%
